# Columns and labels:
# Staphylococcus aureus [1] = assay: Antibacterial activity against Staphylococcus aureus RN4220 after 24 hrs by microtiter ELISA; type: functional; conditions: RN4220, 24 h
# In short: (§1)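 Broth microdilution MIC. Bacteria grown to mid-log phase in Mueller-Hinton broth, diluted 1000-fold, and inoculated at 10^5 CFU/mL. Compounds in DMSO (final ≤0.05%) were given as two-fold serial dilutions, final 64-0.25 µg/mL. Plates were incubated 24 h at 37 °C and growth read at 650 nm. MIC is the lowest concentration giving complete growth inhibition. Three independent experiments; oxacillin and norfloxacin served as positive controls.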
# Staphylococcus aureus [2] = assay: Antibacterial activity against quinolone-resistant Staphylococcus aureus CCARM 3505 after 24 hrs by microtiter ELISA; type: functional; conditions: CCARM 3505, 24 h; in short: as §1
# Escherichia coli = assay: Antibacterial activity against Escherichia coli KCTC 1924 after 24 hrs by microtiter ELISA; type: functional; conditions: KCTC 1924, 24 h
# In short: (§2)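 Two-fold serial broth dilution in Mueller-Hinton broth, final 64-0.25 µg/mL; compounds in DMSO (final ≤0.05%). Mid-log cultures diluted 1000-fold, inoculum 10^5 CFU/mL; oxacillin and norfloxacin as positive controls. After 24 h at 37 °C, growth read at 650 nm on a microtiter ELISA reader; MIC = lowest level giving complete growth inhibition. Run three times.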
# Staphylococcus aureus [3] = assay: Antibacterial activity against methicillin-resistant Staphylococcus aureus CCARM 3506 after 24 hrs by microtiter ELISA; type: functional; conditions: CCARM 3506, 24 h; in short: as §1
# Candida albicans = assay: Antifungal activity against Candida albicans 7535 after 24 hrs by microtiter ELISA; type: functional; conditions: Candida albicans, 7535, 24 h; in short: as §2
# Staphylococcus aureus [4] = assay: Antibacterial activity against methicillin-resistant Staphylococcus aureus CCARM 3167 after 24 hrs by microtiter ELISA; type: functional; conditions: CCARM 3167, 24 h; in short: as §1
# Streptococcus mutans = assay: Antibacterial activity against Streptococcus mutans 3289 after 24 hrs by microtiter ELISA; type: functional; conditions: Streptococcus mutans, 3289, 24 h; in short: as §2
# Staphylococcus aureus [5] = assay: Antibacterial activity against quinolone-resistant Staphylococcus aureus CCARM 3519 after 24 hrs by microtiter ELISA; type: functional; conditions: CCARM 3519, 24 h; in short: as §1
# L02 = assay: Cytotoxicity against human L02 cells assessed as inhibition of cell growth measured after 24 hrs by MTT assay; type: cell-based; conditions: L02, 24 h
# In short: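 L02 normal human liver cells seeded at 1.8 × 10^4 cells/well in DMEM with 10% FBS and antimycotic. Exposed 24 h at 37 °C, 5% CO2 to 200-1.625 µM, compounds in 10% DMSO. MTT (2.5 mg/mL) added for 4 h, formazan dissolved in DMSO, OD at 570 nm. Untreated cells as negative control; IC50 = 50% growth inhibition; triplicate.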
Compound,MIC (Staphylococcus aureus [1]),MIC (Staphylococcus aureus [2]),MIC (Escherichia coli),MIC (Staphylococcus aureus [3]),MIC (Candida albicans),MIC (Staphylococcus aureus [4]),MIC (Streptococcus mutans),MIC (Staphylococcus aureus [5]),IC50 (L02)
CN(C)C1=NC(c2cn(-c3ccccc3)nc2-c2ccc(Cl)cc2)N=C(N)N1 (stereo not drawn),8 µg/mL,16 µg/mL,8 µg/mL,8 µg/mL,8 µg/mL,16 µg/mL,32 µg/mL,16 µg/mL,–
NC1=NC(c2cn(-c3ccc([N+](=O)[O-])cc3)nc2-c2ccc(Cl)cc2Cl)N=C(N2CCOCC2)N1 (stereo not drawn),2 µg/mL,4 µg/mL,4 µg/mL,2 µg/mL,4 µg/mL,2 µg/mL,8 µg/mL,4 µg/mL,> 100 µM
NC1=NC(c2cn(-c3ccc([N+](=O)[O-])cc3[N+](=O)[O-])nc2-c2ccccc2F)N=C(N2CCOCC2)N1 (stereo not drawn),64 µg/mL,64 µg/mL,64 µg/mL,32 µg/mL,64 µg/mL,64 µg/mL,> 64 µg/mL,64 µg/mL,–
CCC(C)n1ncn(-c2ccc(N3CCN(c4ccc(OCC5COC(Cn6cncn6)(c6ccc(Cl)cc6Cl)O5)cc4)CC3)cc2)c1=O (stereo not drawn) [ITRACONAZOLE],–,–,–,–,0.6 µg/mL,–,–,–,–
NC1=NC(c2cn(-c3ccc([N+](=O)[O-])cc3[N+](=O)[O-])nc2-c2ccccc2[N+](=O)[O-])N=C(N2CCOCC2)N1 (stereo not drawn),> 64 µg/mL,> 64 µg/mL,> 64 µg/mL,> 64 µg/mL,> 64 µg/mL,> 64 µg/mL,> 64 µg/mL,> 64 µg/mL,–
CN(C)C1=NC(c2cn(-c3ccc([N+](=O)[O-])cc3[N+](=O)[O-])nc2-c2cccc(Cl)c2)N=C(N)N1 (stereo not drawn),4 µg/mL,4 µg/mL,8 µg/mL,4 µg/mL,8 µg/mL,4 µg/mL,8 µg/mL,16 µg/mL,–
CCn1cc(C(=O)O)c(=O)c2cc(F)c(N3CCNCC3)cc21 [NORFLOXACIN],–,> 64 µg/mL,–,4 µg/mL,–,8 µg/mL,–,> 64 µg/mL,–
NC1=NC(c2cn(-c3ccc([N+](=O)[O-])cc3[N+](=O)[O-])nc2-c2ccc(Cl)cc2Cl)N=C(N2CCOCC2)N1 (stereo not drawn),16 µg/mL,8 µg/mL,8 µg/mL,8 µg/mL,8 µg/mL,8 µg/mL,16 µg/mL,16 µg/mL,–
CN(C)C1=NC(c2cn(-c3ccc([N+](=O)[O-])cc3[N+](=O)[O-])nc2-c2ccccc2)N=C(N)N1 (stereo not drawn),32 µg/mL,32 µg/mL,32 µg/mL,64 µg/mL,32 µg/mL,32 µg/mL,64 µg/mL,64 µg/mL,–
CN(C)C1=NC(c2cn(-c3ccc([N+](=O)[O-])cc3[N+](=O)[O-])nc2-c2ccc(F)cc2)N=C(N)N1 (stereo not drawn),32 µg/mL,64 µg/mL,32 µg/mL,32 µg/mL,32 µg/mL,32 µg/mL,32 µg/mL,64 µg/mL,–
CN(C)C1=NC(c2cn(-c3ccc([N+](=O)[O-])cc3[N+](=O)[O-])nc2-c2ccc(Br)cc2)N=C(N)N1 (stereo not drawn),8 µg/mL,4 µg/mL,8 µg/mL,4 µg/mL,8 µg/mL,8 µg/mL,16 µg/mL,8 µg/mL,–
Cc1ccc(-c2nn(-c3ccccc3)cc2C2N=C(N)NC(N(C)C)=N2)cc1 (stereo not drawn),32 µg/mL,64 µg/mL,32 µg/mL,32 µg/mL,32 µg/mL,16 µg/mL,64 µg/mL,64 µg/mL,–
Cc1ccc(-c2nn(-c3ccccc3)cc2C2N=C(N)NC(N3CCOCC3)=N2)cc1 (stereo not drawn),64 µg/mL,64 µg/mL,64 µg/mL,32 µg/mL,64 µg/mL,32 µg/mL,64 µg/mL,64 µg/mL,–
NC1=NC(c2cn(-c3ccc([N+](=O)[O-])cc3[N+](=O)[O-])nc2-c2ccc(Br)cc2)N=C(N2CCOCC2)N1 (stereo not drawn),8 µg/mL,8 µg/mL,8 µg/mL,4 µg/mL,8 µg/mL,8 µg/mL,16 µg/mL,8 µg/mL,–
OC(Cn1cncn1)(Cn1cncn1)c1ccc(F)cc1F [FLUCONAZOLE],–,–,–,–,1 µg/mL,–,–,–,–

# From ChEMBL document CHEMBL4316612, “Synthesis of novel dihydrotriazine derivatives bearing 1,3-diaryl pyrazole moieties as potential antibacterial agents” (Bioorg Med Chem Lett, 2019)
